Data set [1] can be described thus: Drug transport across apical to basolateral side in MDCK cells expressing MDR1 at 10 uM after 1 hr by mass spectrometer. The class given is ADME, cell-based, Canis lupus familiaris. The following applies: dog. A digest of the protocol: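 MDCK-mdr1 cells (human MDR1-transfected) were grown 4 days to confluence on Transwell-type filters in DMEM/F12 with 10% FBS and antibiotics. Compound was added apically at 10 µM in HBSS with 25 mM D-glucose, HEPES-buffered to pH 7.4, and incubated 1 h at 37 °C. Apical and basal samples were collected, and results are given as % transported apical to basal.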

Data set [2] has as its target T1, Cannabinoid receptor 1 (Homo sapiens, UniProt P21554). Briefly: Displacement of [3H]-CP55940 from human CB1 receptor expressed in CHO cell membranes after 1 hr by liquid scintillation spectrometry. Background: Loss of bound radioactivity is the signal in a displacement assay; it reports binding, not function.
In the next data set the target is Cannabinoid receptor 2 (Homo sapiens, UniProt P34972). Briefly: Displacement of [3H]-CP55940 from human CB2 receptor expressed in CHO cell membranes after 1 hr by liquid scintillation spectrometry.
Cannabinoid receptor 2, sequence (P34972 whole entry): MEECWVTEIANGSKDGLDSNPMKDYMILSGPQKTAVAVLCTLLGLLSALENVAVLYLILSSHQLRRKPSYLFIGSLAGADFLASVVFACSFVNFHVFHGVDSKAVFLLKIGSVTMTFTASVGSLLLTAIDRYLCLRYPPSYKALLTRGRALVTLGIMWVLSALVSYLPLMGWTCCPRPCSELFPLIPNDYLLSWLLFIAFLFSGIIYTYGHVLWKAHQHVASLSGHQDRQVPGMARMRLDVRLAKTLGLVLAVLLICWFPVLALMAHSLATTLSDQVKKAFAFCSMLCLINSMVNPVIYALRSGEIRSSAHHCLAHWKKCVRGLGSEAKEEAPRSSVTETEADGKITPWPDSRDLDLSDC
Data set [3] concerns the target T1, Cannabinoid receptor 1. The following applies: HEK293.
The target of data set [4] is T1, Cannabinoid receptor 1. The class given is functional, cell-based, HEK293.
Data set [5] is described as follows: Half life in C57BL6 mouse at […], po administered in cassette format. The following applies: in vivo. Type of data set: ADME, organism-based.
Data set [6] in a line: Tmax in C57BL6 mouse plasma at […], po administered in cassette format. The class given is ADME, organism-based.
The nature of data set [7]: Cmax in C57BL6 mouse plasma at […], po administered in cassette format. Details: dose 2.5 mg/kg, route oral. Type of data set: ADME, organism-based.
Data set [8] can be described thus: Ratio of drug level in brain to plasma in C57BL6 mouse at […], po administered in cassette format. The class given is ADME, organism-based.

T1 sequence (P21554 whole entry): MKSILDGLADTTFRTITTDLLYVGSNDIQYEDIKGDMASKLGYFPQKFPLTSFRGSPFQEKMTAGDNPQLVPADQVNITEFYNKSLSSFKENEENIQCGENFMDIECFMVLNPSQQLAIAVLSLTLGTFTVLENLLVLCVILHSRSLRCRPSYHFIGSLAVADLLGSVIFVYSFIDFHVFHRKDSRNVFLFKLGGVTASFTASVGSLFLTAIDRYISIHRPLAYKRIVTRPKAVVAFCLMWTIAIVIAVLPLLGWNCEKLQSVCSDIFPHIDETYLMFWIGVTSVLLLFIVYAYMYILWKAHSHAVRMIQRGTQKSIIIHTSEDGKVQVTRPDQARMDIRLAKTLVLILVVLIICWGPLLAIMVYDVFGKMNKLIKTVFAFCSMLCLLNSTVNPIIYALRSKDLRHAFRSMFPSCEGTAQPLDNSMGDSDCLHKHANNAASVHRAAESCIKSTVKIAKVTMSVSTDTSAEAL

As a reminder, the Ki is the dissociation constant of the complex between target and ligand, obtained from inhibition or displacement. A lower Ki goes with a stronger hold on the target. Compound `CCCCC(=O)N1CCN(c2ncnc3c2nc(-c2ccccc2Cl)n3-c2ccc(Cl)cc2)CC1` displayed a Drug transport in [1] of 0%. Also, on Cannabinoid receptor 1 [2], affinity was put at a Ki of 0.006 µM.

For `CC(C)(C)CC(=O)N1CCN(c2ncnc3c2nc(-c2ccccc2Cl)n3-c2ccc(Cl)cc2)CC1`, the inhibitory constant (Ki) at Cannabinoid receptor 1 [2] came out at 0.002 µM; on Cannabinoid receptor 2, 5 µM.

`O=C(C1CCSCC1)N1CCN(c2ncnc3c2nc(-c2ccccc2Cl)n3-c2ccc(Cl)cc2)CC1`: the Ki at Cannabinoid receptor 2 amounted to 0.53 µM.

`O=C(Nc1ccc(F)cc1F)N1CCN(c2ncnc3c2nc(-c2ccccc2Cl)n3-c2ccc(Cl)cc2)CC1`: the Drug transport in [1] was 1.4%. Further, the affinity on Cannabinoid receptor 1 [2], expressed as Ki, was 0.005 µM.

On to `N=C(Nc1ccc(F)cc1)N1CCN(c2ncnc3c2nc(-c2ccccc2Cl)n3-c2ccc(Cl)cc2)CC1`, for which, in [1], the Drug transport is listed as 0.4%.

Compound `O=C(Nc1ccc(F)c(F)c1)N1CCN(c2ncnc3c2nc(-c2ccccc2Cl)n3-c2ccc(Cl)cc2)CC1` gave a Drug transport in data set [1] of 0%.

In data set [1], `CCCCS(=O)(=O)N1CCN(c2ncnc3c2nc(-c2ccccc2Cl)n3-c2ccc(Cl)cc2)CC1` returned a Drug transport of 5%.

In the case of `O=S(=O)(C1CC1)N1CCN(c2ncnc3c2nc(-c2ccccc2Cl)n3-c2ccc(Cl)cc2)CC1`, in [1], the Drug transport was 4%. The compound further gave a Ki at Cannabinoid receptor 1 [2] of 0.005 µM.

`O=C(OCC1CCC1)N1CCN(c2ncnc3c2nc(-c2ccccc2Cl)n3-c2ccc(Cl)cc2)CC1` yielded a Drug transport in [1] of 0%. This compound came in with a Ke at Cannabinoid receptor 1 [3] of 12 nM. The Ki at Cannabinoid receptor 1 [2] was found to be 0.003 µM; on Cannabinoid receptor 2, 4.6 µM.

With `O=C(CC1CCOC1)N1CCN(c2ncnc3c2nc(-c2ccccc2Cl)n3-c2ccc(Cl)cc2)CC1` (stereo not given), the Ki at Cannabinoid receptor 1 [2] is 0.008 µM; at Cannabinoid receptor 2, 3 µM.

For the compound `O=C(CC1CCCC1)N1CCN(c2ncnc3c2nc(-c2ccccc2Cl)n3-c2ccc(Cl)cc2)CC1`, the inhibition constant (Ki) on Cannabinoid receptor 1 [2] was 0.0004 µM; on Cannabinoid receptor 2, over 10 µM.

As to `CCS(=O)(=O)N1CCN(c2ncnc3c2nc(-c2ccccc2Cl)n3-c2ccc(Cl)cc2)CC1`, in data set [1], the Drug transport came to 18%. Further, the inhibitory constant (Ki) on Cannabinoid receptor 1 [2] was determined as 0.003 µM.

In turn, `O=C(N1CCCC1)N1CCN(c2ncnc3c2nc(-c2ccccc2Cl)n3-c2ccc(Cl)cc2)CC1` showed a Ki at Cannabinoid receptor 1 [2] of 0.013 µM.

`O=C(NC1CCCC1)N1CCN(c2ncnc3c2nc(-c2ccccc2Cl)n3-c2ccc(Cl)cc2)CC1` showed a Drug transport in [1] of 3%.

As for `O=S(=O)(CC1CCOCC1)N1CCN(c2ncnc3c2nc(-c2ccccc2Cl)n3-c2ccc(Cl)cc2)CC1`, the Drug transport in data set [1] amounted to 9%. Further, the figures for the Ki at Cannabinoid receptor 1 [2] and on Cannabinoid receptor 2 were 0.003 µM and 3 µM, respectively.

In turn, `O=C(Nc1ccccn1)N1CCN(c2ncnc3c2nc(-c2ccccc2Cl)n3-c2ccc(Cl)cc2)CC1` gave a Drug transport in data set [1] of 1.2%.

`CC(C)(C)OC(=O)N1CCN(c2ncnc3c2nc(-c2ccccc2Cl)n3-c2ccc(Cl)cc2)CC1`: the Drug transport in data set [1] amounted to 3%. The Ki at Cannabinoid receptor 1 [2] came out at 0.005 µM; at Cannabinoid receptor 2, 3.4 µM.

Take `O=C(Nc1ccc(F)cc1)N1CCN(c2ncnc3c2nc(-c2ccccc2Cl)n3-c2ccc(Cl)cc2)CC1`: the Drug transport in [1] is 0%.

For `O=S(=O)(CCC(F)(F)F)N1CCN(c2ncnc3c2nc(-c2ccccc2Cl)n3-c2ccc(Cl)cc2)CC1`, the Ki on Cannabinoid receptor 1 [2] was determined as 0.0012 µM; on Cannabinoid receptor 2, 0.5 µM.

With `O=C(NS(=O)(=O)c1ccccc1F)N1CCN(c2ncnc3c2nc(-c2ccccc2Cl)n3-c2ccc(Cl)cc2)CC1`, on Cannabinoid receptor 1 [2], the affinity corresponds to a Ki of 0.25 µM.

Take `CS(=O)(=O)N1CCN(c2ncnc3c2nc(-c2ccccc2Cl)n3-c2ccc(Cl)cc2)CC1`: the Drug transport in data set [1] came to 14%. For the same compound, the Ki at Cannabinoid receptor 1 [2] worked out at 0.024 µM; at Cannabinoid receptor 2, 1.7 µM.

Consider `O=S(=O)(CC1CCCCC1)N1CCN(c2ncnc3c2nc(-c2ccccc2Cl)n3-c2ccc(Cl)cc2)CC1`, for which the inhibitory constant (Ki) stood at 0.0017 µM on Cannabinoid receptor 1 [2] and 0.091 µM on Cannabinoid receptor 2.

Take `O=C(Nc1ccccc1F)N1CCN(c2ncnc3c2nc(-c2ccccc2Cl)n3-c2ccc(Cl)cc2)CC1`: the Drug transport in [1] is given as 5%.

On to `O=C(OC1CCC1)N1CCN(c2ncnc3c2nc(-c2ccccc2Cl)n3-c2ccc(Cl)cc2)CC1`, for which the Ki was found to be 0.003 µM on Cannabinoid receptor 1 [2] and 3.4 µM on Cannabinoid receptor 2.

In turn, `O=C(N1CCN(c2ncnc3c2nc(-c2ccccc2Cl)n3-c2ccc(Cl)cc2)CC1)C(F)(F)F` yielded a Ki at Cannabinoid receptor 2 of 0.13 µM.

`O=C(C1COc2ccccc2O1)N1CCN(c2ncnc3c2nc(-c2ccccc2Cl)n3-c2ccc(Cl)cc2)CC1` (stereo not given): the Drug transport in data set [1] is recorded as 0%. The compound also registered a Ki on Cannabinoid receptor 1 [2] of 0.005 µM.

`O=C(CN1CCCCC1)N1CCN(c2ncnc3c2nc(-c2ccccc2Cl)n3-c2ccc(Cl)cc2)CC1` returned a Drug transport in [1] of 5%. Further, the Ki at Cannabinoid receptor 1 [2] came to 0.021 µM; on Cannabinoid receptor 2 it was 5 µM.

With `O=C(Nc1ccccc1)N1CCN(c2ncnc3c2nc(-c2ccccc2Cl)n3-c2ccc(Cl)cc2)CC1`, the Drug transport in data set [1] came to 1%.

For the compound `CCOCC(=O)N1CCN(c2ncnc3c2nc(-c2ccccc2Cl)n3-c2ccc(Cl)cc2)CC1`, the Ki at Cannabinoid receptor 1 [2] was 0.011 µM; at Cannabinoid receptor 2 it was over 10 µM.

`CC(C)S(=O)(=O)N1CCN(c2ncnc3c2nc(-c2ccccc2Cl)n3-c2ccc(Cl)cc2)CC1` showed a Drug transport in data set [1] of 11%.

In the case of `CC(C(=O)N1CCN(c2ncnc3c2nc(-c2ccccc2Cl)n3-c2ccc(Cl)cc2)CC1)c1ccccc1` (stereo not given), the Ki at Cannabinoid receptor 1 [2] amounted to 0.003 µM; on Cannabinoid receptor 2, 0.56 µM.

As for `CC(C)CS(=O)(=O)N1CCN(c2ncnc3c2nc(-c2ccccc2Cl)n3-c2ccc(Cl)cc2)CC1`, the Drug transport in data set [1] was 0%. The affinity on Cannabinoid receptor 2, expressed as Ki, was 2.8 µM.

Usually EC50 stands for the concentration giving half of the maximal effect. By half-life is commonly meant how long it takes for the measured level to halve. Read a high half-life as slow loss. As a reminder, the Tmax is the time at which the peak concentration occurs. Broadly, the Cmax is the highest concentration seen after dosing. With `O=C(Nc1ccc(OC(F)F)nc1)N1CCN(c2ncnc3c2nc(-c2ccccc2Cl)n3-c2ccc(Cl)cc2)CC1`, the Drug transport in data set [1] was found to be 1.1%. At Cannabinoid receptor 1 [4], this compound showed an EC50 of 0.59 µM. The compound further showed a half-life in data set [5] of 6.1 h. In addition, in data set [6], the time of peak concentration (Tmax) is 4 h. In addition, the concentration in data set [7] peaked (Cmax) at 0.5 µg/mL. Further, the BPR in data set [8] stood at 0.18. In addition, on Cannabinoid receptor 2, the Ki is over 10 µM.

`CCCS(=O)(=O)N1CCN(c2ncnc3c2nc(-c2ccccc2Cl)n3-c2ccc(Cl)cc2)CC1` displayed a Drug transport in [1] of 6%.

For the origin of these results see ChEMBL document CHEMBL4229498 (Bioorg Med Chem, 2018).
